Our source for the IC50 values is ChEMBL document CHEMBL1145020, “Synthesis and structure-activity relationships of 6,7-disubstituted 4-anilinoquinoline-3-carbonitriles. The design of an orally active, irreversible inhibitor of the tyrosine kinase activity of the epidermal growth factor receptor (EGFR) and the human epidermal growth factor receptor-2 (HER-2)” (J Med Chem, 2003).

One assay relates to A-431. As to the kind of experiment: Concentration required to inhibit growth of human carcinoma epidermoid (A431) cell line. The format is functional, cell-based.
Assay [1] deals with Receptor tyrosine-protein kinase erbB-2 (Homo sapiens, UniProt P04626). Nature of the assay: Concentration required to inhibit autophosphorylation of cytoplasmic domain of human epidermal growth factor receptor-2.
Sequence of Receptor tyrosine-protein kinase erbB-2 (P04626 whole entry, the tested form may be a part): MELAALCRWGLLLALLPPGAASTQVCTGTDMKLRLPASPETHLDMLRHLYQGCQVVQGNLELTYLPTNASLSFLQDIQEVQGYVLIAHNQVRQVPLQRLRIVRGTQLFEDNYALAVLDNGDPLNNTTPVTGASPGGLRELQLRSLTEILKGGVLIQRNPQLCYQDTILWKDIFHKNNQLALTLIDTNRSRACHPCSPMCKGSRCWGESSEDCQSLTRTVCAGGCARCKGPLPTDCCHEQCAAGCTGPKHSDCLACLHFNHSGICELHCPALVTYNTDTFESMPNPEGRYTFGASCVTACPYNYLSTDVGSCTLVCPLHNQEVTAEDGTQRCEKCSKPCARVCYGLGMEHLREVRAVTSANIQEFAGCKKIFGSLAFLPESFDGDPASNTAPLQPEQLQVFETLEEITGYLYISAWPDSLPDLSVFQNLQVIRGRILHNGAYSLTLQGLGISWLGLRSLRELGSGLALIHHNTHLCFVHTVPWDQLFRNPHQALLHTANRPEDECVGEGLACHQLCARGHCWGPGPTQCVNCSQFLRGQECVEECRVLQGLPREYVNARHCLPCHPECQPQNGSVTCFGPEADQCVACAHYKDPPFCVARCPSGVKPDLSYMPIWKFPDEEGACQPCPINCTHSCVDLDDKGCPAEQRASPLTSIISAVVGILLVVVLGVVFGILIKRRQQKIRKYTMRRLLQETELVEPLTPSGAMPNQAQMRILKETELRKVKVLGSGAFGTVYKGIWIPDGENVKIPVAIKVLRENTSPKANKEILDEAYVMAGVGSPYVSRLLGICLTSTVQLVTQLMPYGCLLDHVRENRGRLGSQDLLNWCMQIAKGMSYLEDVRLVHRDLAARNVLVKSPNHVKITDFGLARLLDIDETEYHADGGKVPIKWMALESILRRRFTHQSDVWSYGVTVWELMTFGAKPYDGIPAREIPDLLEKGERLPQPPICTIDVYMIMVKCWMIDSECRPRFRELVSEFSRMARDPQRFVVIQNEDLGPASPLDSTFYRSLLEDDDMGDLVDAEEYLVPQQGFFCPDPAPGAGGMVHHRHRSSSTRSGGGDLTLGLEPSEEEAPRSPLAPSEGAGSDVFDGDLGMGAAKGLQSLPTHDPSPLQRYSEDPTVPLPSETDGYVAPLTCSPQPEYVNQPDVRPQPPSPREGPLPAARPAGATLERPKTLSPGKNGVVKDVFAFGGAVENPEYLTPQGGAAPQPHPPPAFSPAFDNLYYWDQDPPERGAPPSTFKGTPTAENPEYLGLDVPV
Another assay has as its system SW-620. Nature of the assay: Concentration required to inhibit growth of human carcinoma colon (SW620) cell line. The format is functional, cell-based.
Assay [2] is described as follows: Concentration required to inhibit growth of human carcinoma breast (SKBR3) cell line. It is filed as functional. The conditions noted are these: SK-BR-3. The method, boiled down:
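Cell growth inhibition measured from dose–response curves at five concentrations. […] Reported values average at least two determinations.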

The target in assay [3] is Epidermal growth factor receptor (Homo sapiens, UniProt P00533).
Sequence of Epidermal growth factor receptor (P00533 whole entry): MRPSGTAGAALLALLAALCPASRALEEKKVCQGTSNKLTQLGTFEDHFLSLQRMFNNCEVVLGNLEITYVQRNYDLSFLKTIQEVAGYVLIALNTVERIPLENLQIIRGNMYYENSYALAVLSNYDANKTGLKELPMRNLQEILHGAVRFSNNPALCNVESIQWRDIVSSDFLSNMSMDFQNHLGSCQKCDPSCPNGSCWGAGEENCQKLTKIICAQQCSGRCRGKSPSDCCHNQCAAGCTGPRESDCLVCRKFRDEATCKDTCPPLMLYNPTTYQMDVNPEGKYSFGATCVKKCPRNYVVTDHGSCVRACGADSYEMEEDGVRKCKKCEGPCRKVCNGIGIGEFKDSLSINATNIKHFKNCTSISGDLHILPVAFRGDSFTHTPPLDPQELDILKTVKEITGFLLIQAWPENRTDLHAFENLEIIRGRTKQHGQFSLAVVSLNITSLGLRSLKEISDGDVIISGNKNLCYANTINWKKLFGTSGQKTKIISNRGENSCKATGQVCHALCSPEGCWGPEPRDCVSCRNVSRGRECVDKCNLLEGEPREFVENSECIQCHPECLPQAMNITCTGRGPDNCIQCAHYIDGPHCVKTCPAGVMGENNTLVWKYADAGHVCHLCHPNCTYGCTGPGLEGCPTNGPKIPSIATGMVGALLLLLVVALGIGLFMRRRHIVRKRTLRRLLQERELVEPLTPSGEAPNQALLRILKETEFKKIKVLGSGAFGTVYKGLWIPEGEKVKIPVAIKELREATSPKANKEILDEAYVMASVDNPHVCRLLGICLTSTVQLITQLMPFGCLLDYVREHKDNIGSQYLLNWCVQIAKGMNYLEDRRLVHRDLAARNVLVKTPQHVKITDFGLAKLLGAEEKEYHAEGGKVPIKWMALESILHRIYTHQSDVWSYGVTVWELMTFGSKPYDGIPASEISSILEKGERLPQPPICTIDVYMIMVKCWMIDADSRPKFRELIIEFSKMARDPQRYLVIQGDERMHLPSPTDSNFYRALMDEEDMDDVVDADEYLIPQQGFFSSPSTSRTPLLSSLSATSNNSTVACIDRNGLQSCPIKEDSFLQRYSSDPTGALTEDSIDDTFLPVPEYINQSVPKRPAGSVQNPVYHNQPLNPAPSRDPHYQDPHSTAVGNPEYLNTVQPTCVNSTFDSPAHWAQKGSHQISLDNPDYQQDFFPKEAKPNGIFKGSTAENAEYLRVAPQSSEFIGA

As a reminder, the IC50 is the concentration that inhibits the measured activity by half.

Take `C=CC(=O)Nc1ccc2ncc(C#N)c(Nc3cccc(Br)c3)c2c1`: the IC50 in the assay on A-431 is 360 nM; in assay [1], 1630 nM; in the assay with SW-620, 3380 nM; in assay [2], 440 nM; in assay [3] it was 590 nM.

Regarding `C/C=C/C(=O)Nc1cc2c(Nc3ccc(F)c(Cl)c3)c(C#N)cnc2cc1OCC`, the IC50 in assay [1] stood at 21500 nM; in assay [2], 170 nM.

In the case of `C/C=C/C(=O)Nc1ccc2ncc(C#N)c(Nc3cccc(Br)c3)c2c1`, the IC50 with A-431 amounted to 4400 nM; in the assay with SW-620, 12300 nM; in assay [2], 10100 nM.

Consider `C=CC(=O)Nc1cc2c(Nc3cccc(Br)c3)c(C#N)cnc2cc1OC`, for which the IC50 in the assay with A-431 was determined as 310 nM; in assay [1] it was 4680 nM; in the assay with SW-620, 1880 nM; in assay [2], 120 nM.

As for `COc1cc2ncc(C#N)c(Nc3cccc(Br)c3)c2cc1NC(=O)C#CCN(C)C`, the half-inhibitory concentration (IC50) in the assay with A-431 was found to be 110 nM; in assay [1] it was 180 nM; in the assay on SW-620 it was 300 nM; in assay [2] it was 120 nM; in assay [3], 90 nM.

In the case of `COc1cc2ncc(C#N)c(Nc3cccc(Br)c3)c2cc1NC(=O)/C=C/CN1CCOCC1`, the IC50 was found to be 34100 nM in assay [1], 5380 nM in the assay with SW-620 and 120 nM in assay [2].

On to `CC#CC(=O)Nc1cc2c(Nc3cccc(Br)c3)c(C#N)cnc2cc1OC`, for which the IC50 in the assay with A-431 was 5120 nM; in assay [1], 2120 nM; in the assay on SW-620 it was 7580 nM; in assay [2] it was 8360 nM; in assay [3] it was 910 nM.

For `COc1cc2ncc(C#N)c(Nc3cccc(Br)c3)c2cc1NC(=O)/C=C/CN(C)C`, the IC50 in the assay with A-431 was determined as 140 nM; in assay [1] it was 5660 nM; in the assay with SW-620, 1170 nM; in assay [2] it was 30 nM; in assay [3], 790 nM.

Consider `N#Cc1cnc2ccc(NC(=O)C#CCN3CCSCC3)cc2c1Nc1cccc(Br)c1`, for which the IC50 was determined as 100 nM in the assay with A-431; 1040 nM in assay [1]; 350 nM in the assay on SW-620; 70 nM in assay [2]; 550 nM in assay [3].

On to `C=C(CN1CCOCC1)C(=O)Nc1ccc2ncc(C#N)c(Nc3ccc(F)c(Cl)c3)c2c1`, for which the IC50 in assay [1] was 4390 nM; with SW-620, 490 nM; in assay [2], 220 nM.

`COCCOCC#CC(=O)Nc1ccc2ncc(C#N)c(Nc3cccc(Br)c3)c2c1`: the IC50 with A-431 came to 270 nM; in assay [1], 450 nM; in the assay with SW-620, 340 nM; in assay [2], 390 nM; in assay [3] it was 930 nM.

For the compound `COCC#CC(=O)Nc1cc2c(Nc3cccc(Br)c3)c(C#N)cnc2cc1OC`, the IC50 in the assay on A-431 came out at 730 nM; in assay [1] it was 380 nM; in the assay on SW-620, 1770 nM; in assay [2], 290 nM; in assay [3], 790 nM.

As to `CC(C)N(CC#CC(=O)Nc1ccc2ncc(C#N)c(Nc3cccc(Br)c3)c2c1)C(C)C`, the 50% inhibitory concentration (IC50) with A-431 is 140 nM; in assay [1] it was 320 nM; in the assay with SW-620, 250 nM; in assay [2] it was 40 nM.

`CCOc1cc2ncc(C#N)c(Nc3ccc(F)c(Cl)c3)c2cc1NC(=O)/C=C/CN(C)C` [PELITINIB] registered an IC50 in assay [2] of 10 nM.

With `COc1cc2ncc(C#N)c(Nc3ccc(F)c(Cl)c3)c2cc1NC(=O)/C=C/CN(C)C`, the IC50 in assay [1] was 4490 nM; in the assay on SW-620, 910 nM; in assay [2] it was 40 nM.

For the compound `CN(C)C/C=C/C(=O)Nc1ccc2ncc(C#N)c(Nc3cccc(Br)c3)c2c1`, the IC50 in the assay with A-431 turned out to be 450 nM; in assay [1], 4160 nM; in the assay on SW-620, 5480 nM; in assay [2] it was 180 nM; in assay [3], 310 nM.

Take `CCN(CC)C/C=C/C(=O)Nc1cc2c(Nc3ccc(F)c(Cl)c3)c(C#N)cnc2cc1OC`: the IC50 in assay [1] was determined as 7800 nM; in the assay on SW-620, 660 nM; in assay [2], 50 nM.

As to `CC#CC(=O)Nc1ccc2ncc(C#N)c(Nc3cccc(Br)c3)c2c1`, the concentration for half-maximal inhibition (IC50) with A-431 was 5030 nM; in assay [1], 3870 nM; in the assay with SW-620 it was 12300 nM; in assay [2], 5500 nM; in assay [3], 940 nM.

For `COc1cc(NC(=O)/C=C/CN2CCOCC2)cc2c(Nc3cccc(Br)c3)c(C#N)cnc12`, the 50% inhibitory concentration (IC50) came to 23600 nM in assay [1], 9570 nM in the assay with SW-620 and 2660 nM in assay [2].

For the compound `CCOc1cc2ncc(C#N)c(Nc3cccc(Br)c3)c2cc1NC(=O)/C=C/CN(C)C`, the results for the IC50 (in assay [1]; in the assay with SW-620; in assay [2]) were 2970 nM, 1150 nM and 30 nM, respectively.

For `CCN(CC)C(C)/C=C/C(=O)Nc1cc2c(Nc3ccc(F)c(Cl)c3)c(C#N)cnc2cc1OC` (stereo not drawn), the figures for the IC50 (in assay [1]; in the assay with SW-620; in assay [2]) were 9580 nM, 880 nM and 310 nM, respectively.

Consider `COc1cc(NC(=O)/C=C/CN(C)C)cc2c(Nc3cccc(Br)c3)c(C#N)cnc12`, for which the IC50 in the assay on A-431 was determined as 2520 nM; in assay [1], 9350 nM; with SW-620 it was 8970 nM; in assay [2] it was 2520 nM; in assay [3], 2880 nM.

In the case of `COc1cc2ncc(C#N)c(Nc3ccc(F)c(Cl)c3)c2cc1NC(=O)/C=C/C(C)N(C)C` (stereo not drawn), the IC50 in assay [1] is 11800 nM; in the assay on SW-620 it was 1130 nM; in assay [2], 190 nM.

With `CCOc1cc2ncc(C#N)c(Nc3cccc(Br)c3)c2cc1NC(=O)/C=C/CN1CCOCC1`, the IC50 came out at 34000 nM in assay [1], 2880 nM with SW-620 and 70 nM in assay [2].

Consider `N#Cc1cnc2ccc(NC(=O)/C=C/CN3CCOCC3)cc2c1Nc1ccc(F)c(Cl)c1`, for which the IC50 is 8740 nM in assay [1], 6330 nM in the assay on SW-620 and 220 nM in assay [2].

Take `CCCN(CC#CC(=O)Nc1ccc2ncc(C#N)c(Nc3cccc(Br)c3)c2c1)CCC`: the half-maximal inhibitory concentration (IC50) in the assay with A-431 was 240 nM; in assay [1] it was 370 nM; with SW-620, 400 nM; in assay [2], 80 nM; in assay [3], 130 nM.

`C=C(CN(C)C)C(=O)Nc1cc2c(Nc3ccc(F)c(Cl)c3)c(C#N)cnc2cc1OCC`: the IC50 turned out to be 180 nM in the assay with A-431; 1210 nM in assay [1]; 320 nM with SW-620; 90 nM in assay [2]; 560 nM in assay [3].

For the compound `CN(C)C/C=C/C(=O)Nc1ccc2ncc(C#N)c(Nc3ccc(F)c(Cl)c3)c2c1`, the IC50 in the assay on A-431 was 150 nM; in assay [1], 1950 nM; with SW-620, 880 nM; in assay [2], 50 nM; in assay [3], 650 nM.

As for `COc1cc2ncc(C#N)c(Nc3ccc(F)c(Cl)c3)c2cc1NC(=O)/C=C/CN1CCOCC1`, the half-maximal inhibitory concentration (IC50) turned out to be 31400 nM in assay [1], 6670 nM with SW-620 and 110 nM in assay [2].

In the case of `COCC#CC(=O)Nc1ccc2ncc(C#N)c(Nc3cccc(Br)c3)c2c1`, the IC50 in the assay with A-431 was found to be 280 nM; in assay [1], 300 nM; in the assay with SW-620 it was 520 nM; in assay [2], 350 nM; in assay [3], 960 nM.

For `COC[C@@H]1CCCN1CC#CC(=O)Nc1ccc2ncc(C#N)c(Nc3cccc(Br)c3)c2c1`, the IC50 in the assay with A-431 was determined as 1200 nM; in assay [1] it was 1220 nM; with SW-620, 4140 nM; in assay [2] it was 540 nM; in assay [3], 150 nM.

Consider `CN(C)C/C=C/C(=O)Nc1cc2c(Nc3ccc(F)c(Cl)c3)c(C#N)cnc2cc1OC(F)(F)F`, for which the values for the IC50 (in assay [1]; with SW-620; in assay [2]) were 4130 nM, 1460 nM and 300 nM, respectively.

Regarding `COc1cc2ncc(C#N)c(Nc3ccc(F)c(Cl)c3)c2cc1NC(=O)/C=C/C(C)N1CCOCC1` (stereo not drawn), the IC50 was 34000 nM in assay [1], 4940 nM with SW-620 and 200 nM in assay [2].
